The list is not random: actives were taken first. Their share in the collection is about 1.6%.
TDP2 inh: human TDP2 enzyme inhibitors, primary screen, biochemical, epi absorbance, recombinant enzyme. hit rate 0.34% among 370,000. T5PNP hydrolysis, p-nitrophenol absorbance 415 nm. inhibition, % at 12.8 µM. Tyrosyl-DNA phosphodiesterase 2 (Homo sapiens), O95551;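 active = inhibition above the mean of all tested compounds plus 3 SD, set per campaign, cut at about 25% in these data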
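Assay system: recombinant human TDP2 / Reagent: T5PNP substrate at 5 mM, a TopII-DNA adduct mimic / Measured by: epi absorbance from released p-nitrophenol / Evaluation: % inhibition relative to enzyme-containing and enzyme-free wells / Control set: enzyme-free and DMSO wells / Replicates: each compound tested once, singlicate / Schedule: enzyme reaction with compound for 2 h at 37 °C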
UHRF1 MBD2 ctr: UHRF1 methylated DNA binding inhibitors, primary screen, counter-screen for MBD2 inhibitor project, biochemical, TR-FRET, human UHRF1, single concentration | E3 ubiquitin-protein ligase UHRF1 (Homo sapiens), Q96T88 | UHRF1 binding to methylated oligo | inhibition, % at 4.4 µM | hit rate 0.75% among 370,000; in the data active = inhibition above about 21%;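 note: UHRF1 SRA domain binding a hemimethylated CpG hairpin DNA probe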
LEDGF integ inh: blockers of LEDGF/p75-dependent integrase strand transfer – biochemical, TR-FRET, high throughput, primary screen. HIV-1 integrase (with human LEDGF/p75). TR-FRET IN-LEDGF/p75 DNA integration, Eu/Cy5. inhibition, % at 3.7 µM. hit rate 0.64% among 370,000;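 active = inhibition above the screen-wide mean plus 3 SD, cut at about 13% in these data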;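 note: signal is the Cy5 over europium emission ratio at 671 and 618 nm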
MBD2 inh: inhibitors of MBD2 binding to methylated DNA, primary screen, biochemical, TR-FRET, DNA-binding domain, human | MBD2 binding to methylated oligonucleotide | inhibition, % at 4.4 µM | hit rate 0.31% among 370,000 | AID 686964, 2013; in the data active = inhibition above about 13%
Target sequence (Q9UBB5 whole entry, looked up, the tested form may be a part): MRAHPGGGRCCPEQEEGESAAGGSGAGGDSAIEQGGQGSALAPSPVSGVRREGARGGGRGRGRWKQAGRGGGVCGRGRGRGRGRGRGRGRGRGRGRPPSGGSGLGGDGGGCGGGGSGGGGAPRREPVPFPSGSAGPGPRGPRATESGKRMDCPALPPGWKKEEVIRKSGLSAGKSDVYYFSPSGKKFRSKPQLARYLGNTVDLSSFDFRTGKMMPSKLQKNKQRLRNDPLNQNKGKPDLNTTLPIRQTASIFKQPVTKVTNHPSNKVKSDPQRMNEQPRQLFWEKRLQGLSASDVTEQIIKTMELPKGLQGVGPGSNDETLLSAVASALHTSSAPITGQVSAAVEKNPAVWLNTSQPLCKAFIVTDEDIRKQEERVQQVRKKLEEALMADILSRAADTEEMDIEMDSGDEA
IN multimer act: HIV-1 IN multimer formation enhancers, counter-screen for LEDGF/p75 integration inhibitor project, biochemical, TR-FRET | shares compounds with LEDGF integ inh | TR-FRET HIV-1 integrase multimerization | activation, % at 7.7 µM | hit rate 17% among 2,000 | AID 1053131, 2014; in the data active = activation above about 8.9%
TR-FRET interf: TR-FRET optical interference artefacts, confirmation, artefact control for LEDGF/p75-dependent integration inhibitor project, biochemical, HIV-1 IN multimerization. shares compounds with LEDGF integ inh. TR-FRET optical interference counterscreen. inhibition, % at 7.7 µM. 2,000 tested, under 10 active. AID 1053135, 2014;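 active = inhibition above the mean over all tested compounds plus 3 SD, which no compound reached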
LEDGF integ conf: inhibitors of HIV-1 IN-LEDGF/p75 DNA integration, confirmation, biochemical, TR-FRET. shares compounds with LEDGF integ inh. TR-FRET LEDGF/p75-dependent HIV-1 integration. inhibition, % at 3.7 µM. hit rate 36% among 2,000. AID 1053136, 2014; in the data active = inhibition above about 14%
Numbers stand for hits; - = inactive; . = not tested or not shown.

SMILES	TDP2 inh	UHRF1 MBD2 ctr	LEDGF integ inh	MBD2 inh	IN multimer act	TR-FRET interf	LEDGF integ conf
O=C(COC(=O)/C=C/c1ccco1)Nc1cc(S(=O)(=O)N2CCOCC2)ccc1Cl	-	-	15.1	-	-	-	-
COC(=O)C[C@H]1CC[C@H](NC(=O)Cc2ccccc2)[C@@H](CO)O1	-	-	-	-	.	.	.
O=c1cc2oc3cc(O)c(O)cc3c(-c3ccccc3[N+](=O)[O-])c-2cc1O	-	41.2	86.0	-	10.9	-	85.6
CCN(CC)c1ccc(C=Nc2ccc(N(C)C)cc2)c(O)c1	-	-	34	-	13	-	-
O=C(O)c1cccc(-n2cccc2/C=C/[N+](=O)[O-])c1	-	74	36	21	14	-	40
NC(=O)C1CC(=O)N(c2ccc(OCc3c(F)cccc3Cl)cc2)C1 (configuration not stated)	-	-	-	-	.	.	.
C=CCN1C(=O)[C@@H](CC(=O)NCc2ccccc2)[C@]2(C(=O)OCC)CCCCC/C=C/12	-	-	-	-	.	.	.
O=C(c1ccccc1)c1nn(-c2ccc(Cl)cc2)c(=O)cc1C(F)(F)F	-	-	22.6	-	-	-	18.7
C=CCn1c(SCc2cc(=O)n3ccsc3n2)nnc1C1CCCCC1	-	-	15	-	-	-	-
Cc1cc(Br)c2nc(-c3ccc(Cl)cc3)c(Cc3cccc(Cl)c3)n2c1	-	-	-	-	.	.	.
COc1ccc(S(=O)(=O)N2CCOCC2)cc1C(=O)Nc1cc(C)on1	-	-	85.7	-	-	-	-
Cc1ccc(N(C)c2nc(N)nc(N)c2N=O)cc1	-	-	14	-	-	-	17
COc1cc2c(C#N)c(N3CCCCC3)nc(N)c2c(N)n1	-	-	34	-	-	-	-
CCN(CC)C(=O)C1=C(C)N(CCCN2CCCC2=O)C(=O)C(CC(=O)NCCc2ccccn2)C1 (configuration not stated)	-	-	-	-	.	.	.
CN(CCOC(=O)/C=C/c1ccco1)Cc1ccccc1	-	26.5	23.0	-	-	-	38.0
O=C(CSc1nc2ccccc2nc1N1CCCCC1)NCc1ccc(Cl)cc1Cl	-	-	-	-	.	.	.
Cn1ccnc1C(=O)O[C@@H]1CCC[C@@]2(C(=O)N(Cc3ccccc3)c3ccccc32)[C@H]1NC(=O)CCc1ccccc1	-	-	-	-	.	.	.
O=c1c(O)c(-c2ccc(O)c(O)c2)oc2cc(O)cc(O)c12	-	-	89	-	41	-	88
CCc1nnc(NC(=O)c2oc3cc(C)c(C)cc3c2C)s1	-	-	16.0	-	-	-	-
COc1cc(OC)c(C(=O)O/N=C(\N)c2cccc(C)c2)cc1OC	-	-	17.1	-	-	-	-
CCCNC(=O)C1(C)CCN(CCC(=O)c2ccc(Br)cc2)C1 (configuration not stated)	-	-	63	-	-	-	-
N=C1/C(=C\c2ccc(SCc3ccco3)o2)C(=O)N=C2SC=NN12	-	51	49	-	-	-	50
CC1(C(=O)Nc2ccc3nc[nH]c3c2)CCN1C(=O)Cc1ccc(-c2ccccc2)cc1 (configuration not stated)	-	-	-	-	.	.	.
COc1cccc(NC(=O)N2CCC(C(=O)Nc3ccc(C)cc3C)CC2)c1	-	-	37.6	-	-	-	-
O=C(NC12CC3CC(CC(C3)C1)C2)N1CCN(c2ccccn2)CC1	-	-	49	-	-	-	-
SMILES	TDP2 inh	UHRF1 MBD2 ctr	LEDGF integ inh	MBD2 inh	IN multimer act	TR-FRET interf	LEDGF integ conf
O=c1c(-c2c(O)cc(O)c3c(=O)cc(-c4ccc(O)cc4)oc23)c(-c2ccc(O)cc2)oc2cc(O)cc(O)c12	-	-	25	-	40	-	50
O=C(Nc1c(-c2ccccc2)[nH][nH]c1=O)c1ccc2ccccc2c1	-	-	-	-	.	.	.
COC(=O)[C@]12C[C@H](CC(=O)N3CCN(C(=O)c4ccco4)CC3)C(=O)N(Cc3ccc4c(c3)OCO4)C1=C[C@H](COCc1ccccc1)O[C@@H]2C	-	-	-	-	.	.	.
Cc1ccc(CNC(=O)Cc2nc3nc(C)cc(C)n3n2)cc1	-	-	-	-	.	.	.
Cc1ccc(Cc2c(-c3ccc(C#N)cc3)nc3ccc(Cl)cn23)cc1	-	-	-	-	.	.	.
CCC1(CC)Cc2ccccc2-c2nc(NCCCO)[nH]c(=O)c21	-	-	13.5	-	-	-	-
O=C(C1CCCN1S(=O)(=O)c1ccc(Br)s1)N1CCc2ccccc2C1 (configuration not stated)	-	-	-	-	.	.	.
Cc1nnc(N/N=C/c2cc(C)n(-c3ccc(F)cc3)c2C)n1N	62	-	45	-	-	-	-
CCOC(=O)c1cccc(NC(=O)CCNS(=O)(=O)c2ccc3c(c2)CCN3C(=O)CC)c1	-	-	-	-	.	.	.
CC(=O)C1C(=O)C=C(c2cccs2)CC1c1ccccc1 (configuration not stated)	-	-	-	-	.	.	.
O=C(OCC1OC(n2ccc(=O)[nH]c2=O)C2OC12)c1ccccc1 (configuration not stated)	-	-	-	-	.	.	.
CC(CCN1CCC(C(O)(c2ccccc2)c2ccccc2)CC1)Oc1cc(F)cc(F)c1 (configuration not stated)	-	-	-	-	.	.	.
Cc1ccc(C2/C(=C(/O)c3ccc(Br)cc3)C(=O)C(=O)N2Cc2ccco2)o1 (configuration not stated)	-	-	15	-	-	-	16
CCOC(=O)[C@]12CCCC=C1N(CCCOC)C(=O)[C@@H]2CC(=O)NCC1CCCCC1	-	-	-	-	.	.	.
O=C(Cn1cnc2c(NCc3ccccc3)ncnc21)NCc1ccccn1	-	-	-	-	.	.	.
Cn1c(=O)c2ccccc2n(Cc2cccc(F)c2)c1=O	-	-	21.3	-	-	-	-
C/C(=C\C(=O)c1ccccc1)Nc1ccc(O)cc1	-	-	20	-	-	-	-

High-throughput results (PubChem)
